Assay results reported in ChEMBL document CHEMBL4041491, “Imidazo[1,2-a]pyrazin-8-amine core for the design of new adenosine receptor antagonists: Structural exploration to target the A3 and A2A subtypes” (Eur J Med Chem, 2017).

Experiments:
[1] = biological target: T1, Adenosine receptor A2b (Homo sapiens) (UniProt P29275); assay: Antagonist activity at human A2B receptor expressed in CHO cells assessed as inhibition of NECA-stimulated cAMP production at 1 uM by [3H]cAMP competition binding based scintillation counting method relative to control; assay type: functional, cell-based
T1 sequence (whole entry): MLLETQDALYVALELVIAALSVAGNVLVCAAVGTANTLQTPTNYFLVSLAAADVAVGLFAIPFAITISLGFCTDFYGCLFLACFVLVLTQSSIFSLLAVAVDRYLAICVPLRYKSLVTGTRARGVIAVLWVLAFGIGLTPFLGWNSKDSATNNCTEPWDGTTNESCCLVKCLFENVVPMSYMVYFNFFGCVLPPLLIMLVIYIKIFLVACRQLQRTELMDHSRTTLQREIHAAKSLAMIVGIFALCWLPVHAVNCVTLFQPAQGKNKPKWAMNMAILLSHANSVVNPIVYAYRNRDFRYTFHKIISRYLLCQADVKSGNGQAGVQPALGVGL
How it was run: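 Transfected CHO cells (1 × 10^6/assay) in buffered saline pH 7.4 with adenosine deaminase 2 IU/ml and Ro 20-1724, preincubated 10 min at 37 °C. Test compound at 1 μM against 200 nM NECA-stimulated cAMP. TCA stop, ether extraction, cAMP measured by [3H]cAMP competition binding to bovine adrenal binding protein. Result given as percent inhibition.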

[2] = biological target: T2, Adenosine receptor A1 (Homo sapiens) (UniProt P30542); assay: Displacement of [3H]DPCPX from human adenosine A1 receptor expressed in CHO cell membranes at 1 uM after 120 mins by scintillation counting method relative to control
T2 sequence (whole entry): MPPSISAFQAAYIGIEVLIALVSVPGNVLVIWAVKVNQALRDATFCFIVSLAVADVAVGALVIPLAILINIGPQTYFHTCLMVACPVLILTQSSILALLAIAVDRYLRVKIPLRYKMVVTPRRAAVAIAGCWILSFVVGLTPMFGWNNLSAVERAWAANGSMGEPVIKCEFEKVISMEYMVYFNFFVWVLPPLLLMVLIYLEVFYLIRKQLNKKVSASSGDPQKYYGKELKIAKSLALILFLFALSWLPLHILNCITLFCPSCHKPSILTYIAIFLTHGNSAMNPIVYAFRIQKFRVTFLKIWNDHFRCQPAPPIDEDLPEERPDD
How it was run: (§1)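 hA1 CHO membranes (50 µg protein) with 1 nM [3H]DPCPX in 50 mM Tris HCl pH 7.4, 120 min at 25 °C. Six to eight antagonist concentrations, or 1 µM for percent inhibition. Nonspecific binding with 1 µM DPCPX. Ki via Cheng–Prusoff, four assays in duplicate, means ± SEM.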

Adenosine receptor A3 [3] = biological target: T3, Adenosine receptor A3 (Homo sapiens, UniProt P0DMS8); assay: Displacement of [125I]AB-MECA from human adenosine A3 receptor expressed in CHO cell membranes at 1 uM after 120 mins by scintillation counting method relative to control
T3 sequence (P0DMS8 whole entry, looked up): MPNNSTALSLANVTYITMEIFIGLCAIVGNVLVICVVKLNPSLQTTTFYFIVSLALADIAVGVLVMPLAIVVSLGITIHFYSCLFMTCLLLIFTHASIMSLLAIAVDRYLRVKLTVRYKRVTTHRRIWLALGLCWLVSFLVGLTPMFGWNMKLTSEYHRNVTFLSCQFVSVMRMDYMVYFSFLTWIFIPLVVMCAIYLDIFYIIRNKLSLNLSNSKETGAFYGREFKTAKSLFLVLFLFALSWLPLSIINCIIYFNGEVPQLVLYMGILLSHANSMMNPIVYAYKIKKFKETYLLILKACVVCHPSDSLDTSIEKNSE

Adenosine receptor A2a [4] = biological target: T4, Adenosine receptor A2a (Homo sapiens, UniProt P29274); assay: Displacement of [3H]ZM241385 from human adenosine A2A receptor expressed in CHO cell membranes at 1 uM after 60 mins by scintillation counting method relative to control
T4 sequence (P29274 whole entry): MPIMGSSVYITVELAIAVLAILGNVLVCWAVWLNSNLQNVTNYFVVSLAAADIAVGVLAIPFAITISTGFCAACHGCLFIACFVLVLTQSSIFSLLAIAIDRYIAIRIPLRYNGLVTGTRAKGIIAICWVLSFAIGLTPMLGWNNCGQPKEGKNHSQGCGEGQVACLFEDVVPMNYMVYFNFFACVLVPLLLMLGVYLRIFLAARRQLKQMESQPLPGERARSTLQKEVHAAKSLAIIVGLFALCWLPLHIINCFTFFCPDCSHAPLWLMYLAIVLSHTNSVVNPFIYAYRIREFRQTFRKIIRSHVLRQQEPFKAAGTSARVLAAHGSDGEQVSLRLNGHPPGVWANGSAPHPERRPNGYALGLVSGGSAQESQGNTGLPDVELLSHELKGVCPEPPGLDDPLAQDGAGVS
How it was run: (§2)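 hA2A CHO membranes (50 µg protein) with 1 nM [3H]ZM241385 in 50 mM Tris HCl, 10 mM MgCl2, pH 7.4, 60 min at 4 °C. Six to eight antagonist concentrations, or 1 µM for percent inhibition. Nonspecific binding with 1 µM ZM241385. Ki via Cheng–Prusoff, four assays in duplicate, means ± SEM.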

Adenosine receptor A3 [5] = biological target: T3, Adenosine receptor A3; assay: Displacement of [125I]AB-MECA from human adenosine A3 receptor expressed in CHO cell membranes after 120 mins by scintillation counting method
How it was run: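 hA3 CHO membranes (50 µg protein) with 0.5 nM [125I]AB-MECA in 50 mM Tris HCl, 10 mM MgCl2, 1 mM EDTA, pH 7.4, 120 min at 4 °C. Six to eight ligand concentrations, or 1 µM for percent inhibition. Nonspecific binding with 1 µM AB-MECA; GF/B filtration. Ki by Cheng–Prusoff, four assays in duplicate, means ± SEM.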

Adenosine receptor A1 = biological target: T5, Adenosine receptor A1 (Homo sapiens, UniProt P30542); assay: Displacement of [3H]DPCPX from human adenosine A1 receptor expressed in CHO cell membranes after 120 mins by scintillation counting method; how it was run: as §1
T5 sequence (P30542 whole entry): T2 sequence (whole entry)

Adenosine receptor A2a [6] = biological target: T4, Adenosine receptor A2a; assay: Displacement of [3H]ZM241385 from human adenosine A2A receptor expressed in CHO cell membranes after 60 mins by scintillation counting method; how it was run: as §2
[7] = biological target: T6, Adenosine receptor A3 (Rattus norvegicus) (UniProt P28647); assay: Displacement of [125I]AB-MECA from rat adenosine A3 receptor expressed in HEK293 cell membranes at 1 uM after 120 mins by scintillation counting method relative to control
T6 sequence (whole entry): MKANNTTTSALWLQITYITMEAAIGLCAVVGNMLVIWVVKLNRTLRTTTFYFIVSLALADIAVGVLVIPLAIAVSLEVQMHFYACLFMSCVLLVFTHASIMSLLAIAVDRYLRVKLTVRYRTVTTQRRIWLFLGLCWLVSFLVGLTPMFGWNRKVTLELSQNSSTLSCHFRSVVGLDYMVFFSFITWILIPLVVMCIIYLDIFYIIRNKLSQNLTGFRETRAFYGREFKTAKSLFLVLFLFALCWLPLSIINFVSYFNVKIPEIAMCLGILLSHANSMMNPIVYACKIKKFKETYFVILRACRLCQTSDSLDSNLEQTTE
How it was run: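 rA3 receptor in HEK293 membranes (10 μg protein), 0.5 nM [125I]AB-MECA, 50 mM Tris–HCl, 10 mM MgCl2, 1 mM EDTA, pH 7.4, 120 min at 25 °C. Nonspecific binding with 1 μM AB-MECA; filtration and scintillation counting. Percent inhibition of specific binding at 1 µM.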

Adenosine receptor A3 [8] = biological target: T3, Adenosine receptor A3; assay: Antagonist activity at human A3 receptor expressed in CHO cells assessed as inhibition of CI-IB-MECA-mediated inhibition of cAMP production by [3H]cAMP competition binding based scintillation counting method; assay type: cell-based
How it was run: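 hA3-transfected CHO cells (1 × 10^6/assay) in buffered saline pH 7.4 with adenosine deaminase and Ro 20-1724, preincubated 10 min at 37 °C. Antagonism of 100 nM Cl-IB-MECA inhibition of 1 µM forskolin-stimulated cAMP. cAMP measured by [3H]cAMP protein-binding assay. IC50 by sigmoid nonlinear regression, four independent experiments in triplicate, means ± SEM.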

| SMILES | inhibition [1] [%] | inhibition [2] [%] | inhibition (Adenosine receptor A3 [3]) [%] | inhibition (Adenosine receptor A2a [4]) [%] | Ki (Adenosine receptor A3 [5]) [nM] | Ki (Adenosine receptor A1) [nM] | Ki (Adenosine receptor A2a [6]) [nM] | inhibition [7] [%] | IC50 (Adenosine receptor A3 [8]) [nM] |
| --- | --- | --- | --- | --- | --- | --- | --- | --- | --- |
| Nc1nc(-c2cccc(NC(=O)Cc3ccccc3)c2)cn2cc(-c3ccccc3)nc12 | 7 | 37 | 8 | 33 |  |  |  |  |  |
| Nc1nccn2cc(-c3ccccc3)nc12 | 30 | 30 | 12 | 13 |  |  |  |  |  |
| COc1ccc(C(=O)Nc2nccn3cc(-c4ccccc4)nc23)cc1 | 1 | 1 |  | 3 | 162 |  |  |  |  |
| O=C(Nc1nc(-c2ccccc2)cn2cc(-c3ccccc3)nc12)c1ccc(F)cc1 | 2 | 1 |  | 1 | 38 |  |  |  |  |
| Nc1nc(-c2ccccc2)cn2cc(-c3ccccc3)nc12 | 36 |  | 23 |  |  | 180 | 310 |  |  |
| Nc1nc(-c2cccc(C(=O)O)c2)cn2cc(-c3ccccc3)nc12 | 3 | 7 | 1 | 9 |  |  |  |  |  |
| O=C(Nc1nccn2cc(-c3ccccc3)nc12)c1cccnc1 | 22 | 24 | 42 | 13 |  |  |  |  |  |
| O=C(Nc1nccn2cc(-c3ccccc3)nc12)c1ccccc1 | 2 | 18 |  | 1 | 52 |  |  | 2 | 163 |
| O=C(Nc1nc(-c2ccccc2)cn2cc(-c3ccccc3)nc12)c1ccc(Cl)cc1 | 1 | 1 |  | 1 | 156 |  |  |  |  |
| Nc1nc(-c2ccc(OCc3ccccc3)cc2)cn2cc(-c3ccccc3)nc12 | 4 | 10 | 1 | 1 |  |  |  |  |  |
| Nc1nc(-c2ccco2)cn2cc(-c3ccccc3)nc12 | 13 | 28 | 20 | 38 |  |  |  |  |  |
| O=C(Cc1ccccc1)Nc1nccn2cc(-c3ccccc3)nc12 | 15 | 46 |  | 37 | 524 |  |  |  |  |
| COc1cccc(-c2cn3cc(-c4ccccc4)nc3c(N)n2)c1 | 30 | 37 | 21 | 24 |  |  |  |  |  |
| O=C(Nc1nc(-c2ccccc2)cn2cc(-c3ccccc3)nc12)c1cccs1 | 4 | 5 |  | 1 | 185 |  |  |  |  |
| Cc1ccc(C(=O)Nc2nccn3cc(-c4ccccc4)nc23)cc1 | 10 | 26 | 45 | 21 |  |  |  |  |  |
| COc1ccc(-c2cn3cc(-c4ccccc4)nc(N)c3n2)cc1 | 1 |  | 27 | 1 |  | 524 |  |  |  |
| COc1ccc(-c2cn3cc(-c4ccccc4)nc3c(N)n2)cc1 | 16 | 20 | 23 | 23 |  |  |  |  |  |
